Among the data in ChEMBL document CHEMBL4190220, “Withanolides from Aeroponically Grown Physalis peruviana and Their Selective Cytotoxicity to Prostate Cancer and Renal Carcinoma Cells” (J Nat Prod, 2017) are Activity and IC50 values, retold here.

In data set [1] the test system is CWR22R. Description: Cytotoxicity against human 22Rv1 cells assessed as reduction in cell viability up to 5 uM after 72 hrs by CellTiter96 AQueous one solution cell proliferation assay. In kind it is functional, cell-based. The procedure, abridged:
(§1)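 Cells in RPMI with 5% fetal calf serum, glutamine, nonessential amino acids, pyruvate, HEPES, 2-mercaptoethanol and antibiotics. Seeded at 10 000 (LNCaP) or 5000 (others) and grown overnight at 37 °C, then exposed to compound in DMSO, triplicate wells, 72 h. Read by MTS at 490 nm after 2 h. % cytotoxicity = (A medium − A treatment)/A medium × 100.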

Data set [2] has as its system M14. Description: Cytotoxicity against human M14 cells assessed as reduction in cell viability up to 5 uM after 72 hrs by CellTiter96 AQueous one solution cell proliferation assay. In kind it is functional, cell-based. Put shortly:
(§2)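 Melanoma cells in DMEM-based medium (5% fetal calf serum, glutamine, nonessential amino acids, pyruvate, HEPES, 2-mercaptoethanol, antibiotics). 5000 cells were grown overnight at 37 °C, then exposed to compound in DMSO in triplicate wells for 72 h. MTS absorbance at 490 nm after 2 h. % cytotoxicity = (A medium − A treatment)/A medium × 100.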

Data set [3] concerns HFF. Description: Cytotoxicity against HFF cells assessed as reduction in cell viability up to 5 uM after 72 hrs by CellTiter96 AQueous one solution cell proliferation assay. In kind it is cell-based. Particulars: human. The procedure, abridged: as §1
The subject of data set [4] is SK-MEL-28. Description: Cytotoxicity against human SK-MEL-28 cells assessed as reduction in cell viability up to 5 uM after 72 hrs by CellTiter96 AQueous one solution cell proliferation assay. It counts as functional, cell-based. Put shortly: as §2
Data set [5] relates to LNCaP. Description: Cytotoxicity against human LNCAP cells assessed as reduction in cell viability up to 5 uM after 72 hrs by CellTiter96 AQueous one solution cell proliferation assay. In kind it is functional, cell-based. Put shortly:
as §1

Data set [6] deals with ACHN. Put plainly: Cytotoxicity against human ACHN cells assessed as reduction in cell viability up to 5 uM after 72 hrs by CellTiter96 AQueous one solution cell proliferation assay. It counts as functional, cell-based. The procedure, abridged: as §1
Data set [7] relates to LNCaP. Description: Cytotoxicity against human LNCAP cells assessed as reduction in cell viability after 72 hrs by CellTiter96 AQueous one solution cell proliferation assay. It counts as functional, cell-based. Put shortly:
(§3)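 MTS viability in RPMI with 5% fetal calf serum, 2.0 mM L-glutamine, nonessential amino acids, 1.0 mM pyruvate, penicillin/streptomycin, 10 mM HEPES and 2-mercaptoethanol. Cells were seeded at 10 000 (LNCaP) or 5000 (others) and grown overnight at 37 °C. Serial dilutions in DMSO went into triplicate wells for 72 h. MTS was read at 490 nm after 2 h. IC50 ± SD from dose–response curves, at least three independent experiments.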

Data set [8] has as its system CWR22R. Put plainly: Cytotoxicity against human 22Rv1 cells assessed as reduction in cell viability after 72 hrs by CellTiter96 AQueous one solution cell proliferation assay. It counts as functional, cell-based. The conditions noted are these: 22Rv1, 72 h. The procedure, abridged:
as §3

The test system of data set [9] is M14. Put plainly: Cytotoxicity against human M14 cells assessed as reduction in cell viability after 72 hrs by CellTiter96 AQueous one solution cell proliferation assay. In kind it is functional, cell-based. Particulars: M14, 72 h. The procedure, abridged: (§4)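 MTS viability in DMEM with 5% fetal calf serum, 2.0 mM L-glutamine, nonessential amino acids, 1.0 mM pyruvate, penicillin/streptomycin, 10 mM HEPES and 2-mercaptoethanol. 5000 cells were grown overnight at 37 °C. Serial DMSO dilutions went into triplicate wells for 72 h. MTS absorbance was read at 490 nm after 2 h. IC50 ± SD from at least three independent dose–response experiments.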

For data set [10], the system named is ACHN. Description: Cytotoxicity against human ACHN cells assessed as reduction in cell viability after 72 hrs by CellTiter96 AQueous one solution cell proliferation assay. It counts as functional, cell-based. The procedure, abridged:
as §3

The test system of data set [11] is SK-MEL-28. Put plainly: Cytotoxicity against human SK-MEL-28 cells assessed as reduction in cell viability after 72 hrs by CellTiter96 AQueous one solution cell proliferation assay. In kind it is functional, cell-based. Particulars: SK-MEL-28, 72 h. Put shortly:
as §4

The subject of data set [12] is HFF. Description: Cytotoxicity against HFF cells assessed as reduction in cell viability after 72 hrs by CellTiter96 AQueous one solution cell proliferation assay. In kind it is cell-based. The conditions noted are these: Homo sapiens. The procedure, abridged: as §3

Molecules are shown by their SMILES. Active and inactive are the calls of the source. The calls are words filed in the database; no cut-off is given here.

As to `C[C@H]1C(=O)O[C@@H]([C@](C)(O)[C@H]2CC[C@@]3(O)[C@@H]4CC=C5CC=CC(=O)[C@]5(C)[C@H]4CC[C@]23C)[C@@H](O)[C@@H]1CO`, the result in data set [1], in data set [2], in data set [4], in [5] and in data set [6] was inactive. Also, in data set [3], the Activity result is on record as “Non-Toxic”.
The IC50 is the concentration at which inhibition is half-maximal. As to `COc1cccc2c1C(=O)c1c(O)c3c(c(O)c1C2=O)C[C@@](O)(C(=O)CO)C[C@@H]3O[C@H]1C[C@H](N)[C@H](O)[C@H](C)O1` [DOXORUBICIN], the IC50 is 20 nM in data set [7]; 20 nM in data set [8]; 90 nM in [9]; 20 nM in data set [10]; 250 nM in [11].
Regarding `C[C@H]1C(=O)OC[C@H]1C[C@@H](O)[C@](C)(O)[C@H]1CC[C@@]2(O)[C@@H]3CC=C4CC=CC(=O)[C@]4(C)[C@H]3CC[C@]12C`, the outcome in data set [1], in data set [2], in data set [4], in data set [5] and in [6] was inactive. Further, in [3], the Activity result is “Non-Toxic”.
`CC1=C(C)[C@H](O)[C@H]([C@](C)(O)[C@H]2CC[C@@]3(O)[C@@H]4C[C@H]5O[C@]56CC=CC(=O)[C@]6(C)[C@H]4CC[C@]23C)OC1=O`: the result in data set [1], in data set [2], in [4], in [5] and in data set [6] was inactive. Besides, the Activity entry in data set [3] is reported as “Non-Toxic”.
On to `C[C@H]1C(=O)OC[C@H]1C[C@@H](O)[C@](C)(O)[C@]1(O)CC[C@@]2(O)[C@@H]3C[C@H]4O[C@]45CC=CC(=O)[C@]5(C)[C@H]3CC[C@]12C`, for which the outcome in data set [1], in [2], in [4], in [5] and in data set [6] was inactive. Moreover, in data set [3], the Activity entry was “Non-Toxic”.
On to `CC1=C(C)C(=O)O[C@@H]([C@](C)(O)[C@]2(O)CC[C@@]3(O)[C@@H]4[C@@H](O)C=C5C=CCC(=O)[C@]5(C)[C@H]4CC[C@]23C)C1`, for which the IC50 is 940 nM in data set [7]; over 2000 nM in [12]; 990 nM in data set [8]; over 2000 nM in data set [9]; over 2000 nM in data set [10]; over 2000 nM in [11].
As to `CC1=C(C)C(=O)O[C@@H]([C@](C)(O)[C@]2(O)CC[C@@]3(O)[C@@H]4CC=C5CC=CC(=O)[C@]5(C)[C@H]4CC[C@]23C)C1` [WITHANOLIDE F], the IC50 in data set [7] is 130 nM; in data set [12], over 2000 nM; in data set [8], 70 nM; in data set [9] it was over 2000 nM; in [10], over 2000 nM; in [11] it was over 2000 nM.
For the molecule `CC1=C(C)C(=O)O[C@@H]([C@](C)(O)[C@]2(O)CC[C@@]3(O)[C@@H]4C[C@@H](O)[C@@]5(O)CC=CC(=O)[C@]5(C)[C@H]4CC[C@]23C)C1`, the outcome in data set [1], in data set [2], in data set [4], in data set [5] and in [6] was inactive. In addition, the Activity entry in [3] is on record as “Non-Toxic”.
For the molecule `CC1=C(C)C(=O)O[C@@H]([C@](C)(O)[C@]2(O)CC[C@@]3(O)[C@@H]4C[C@H](Cl)[C@]5(O)[C@@H](O)C=CC(=O)[C@]5(C)[C@H]4CC[C@]23C)C1`, the result in data set [1], in [2], in [4], in data set [5] and in data set [6] was inactive. Besides, the Activity entry in data set [3] was “Non-Toxic”.
Regarding `C[C@H]1C(=O)OC[C@H]1C[C@@H](O)[C@](C)(O)[C@@]1(O)CC[C@@]2(O)[C@@H]3CC=C4CC=CC(=O)[C@]4(C)[C@H]3CC[C@]12C`, the outcome in data set [1], in data set [2], in data set [4], in [5] and in data set [6] was inactive. Moreover, the Activity result in data set [3] is “Non-Toxic”.
For `CC1=C(C)C(=O)O[C@@H]([C@](C)(O)[C@]2(O)CC[C@@]3(O)[C@@H]4C[C@H](Cl)[C@]5(O)CC=CC(=O)[C@]5(C)[C@H]4CC[C@]23C)C1`, the outcome in data set [1], in data set [2], in data set [4], in [5] and in [6] was inactive. Moreover, in data set [3], the Activity entry is “Non-Toxic”.
On to `CC1=C(C)C(=O)O[C@@H]([C@](C)(O)C2=CC[C@@]3(O)[C@@H]4C[C@H]5O[C@]56[C@@H](O)C=CC(=O)[C@]6(C)[C@H]4CC[C@]23C)C1`, for which the outcome in data set [1], in data set [2], in data set [4], in [5] and in [6] was inactive. The Activity result in data set [3] is listed as “Non-Toxic”.
For `CC(=O)OC[C@]12CC[C@H]3[C@@H](C[C@H]4O[C@]45CC=CC(=O)[C@]35C)[C@]1(O)CC[C@@]2(O)[C@@](C)(O)[C@H]1CC(C)=C(C)C(=O)O1`, the IC50 in [12] is over 2000 nM; in data set [8] it was 30 nM; in data set [9] it was over 2000 nM; in data set [10], 570 nM; in [11] it was over 2000 nM.
Consider `C[C@H]1C(=O)OC[C@H]1C[C@@H](O)[C@](C)(O)C1=CC[C@H]2[C@@H]3C[C@H]4O[C@]45CC=CC(=O)[C@]5(C)[C@H]3CC[C@]12C`, for which the outcome in [1], in [2], in [4], in data set [5] and in data set [6] was inactive. For the same molecule, in data set [3], the Activity entry is recorded as “Non-Toxic”.
As to `CO[C@]12CC=CC(=O)[C@]1(C)[C@H]1CC[C@]3(C)[C@](O)([C@@](C)(O)[C@H]4CC(C)=C(C)C(=O)O4)CC[C@@]3(O)[C@@H]1C[C@H]2O`, the outcome in data set [1], in [2], in data set [4], in [5] and in data set [6] was inactive. In addition, the Activity entry in data set [3] was “Non-Toxic”.
Consider `C[C@H]1C(=O)OC[C@H]1C[C@@H](O)[C@](C)(O)[C@]1(O)CC[C@@]2(O)[C@@H]3CC=C4CC=CC(=O)[C@]4(C)[C@H]3CC[C@]12C`, for which the result in [1], in [2], in data set [4], in data set [5] and in data set [6] was inactive. Further, the Activity entry in data set [3] is listed as “Non-Toxic”.
Turning to `C[C@H]1C(=O)OC[C@H]1C[C@@H](O)[C@](C)(O)[C@]1(O)CC[C@@]2(O)[C@@H]3CC=C4C=CCC(=O)[C@]4(C)[C@H]3CC[C@]12C`, the outcome in data set [1], in [2], in [4], in data set [5] and in [6] was inactive. For the same molecule, the Activity entry in [3] is “Non-Toxic”.
`CC1=C(C)C(=O)O[C@@H]([C@](C)(O)C2=CC[C@@]3(O)[C@@H]4C[C@H]5O[C@]56CC=CC(=O)[C@]6(C)[C@H]4CC[C@]23C)C1`: the result in data set [1], in [2], in data set [4], in data set [5] and in data set [6] was inactive. The Activity entry in [3] is listed as “Non-Toxic”.
